The values that follow come from ChEMBL document CHEMBL1159032, “Renal excretion of stevioside in rats” (J Nat Prod, 1992).

In data set [1] the test system is Rattus norvegicus. As to the kind of experiment: Effect on renal excretion in Wistar rat assessed as fractional sodium excretion at 12 mg/kg/hr, iv (RVb=0.70 %). Type of data set: functional, Kidney.
Data set [2] concerns Rattus norvegicus. Put plainly: Effect on renal excretion in Wistar rat assessed as inulin clearance at 16 mg/kg/hr, iv administered 30 mins after inulin infusion (RVb=6.29 ml/min/kg). Type of data set: functional, Kidney.
The subject of data set [3] is Rattus norvegicus. Put plainly: Effect on renal excretion in Wistar rat assessed as glomerular filtration rate at 4 mg/kg/hr, iv (RVb=1.39 %). The data set is classed as functional, Kidney. Conditions: in the assay text read “16 mg/kg/hr” for “4 mg/kg/hr”. In short, it runs like this:
(§1)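 Anaesthetized (pentobarbital 30 mg/kg ip) male Wistar rats (~345 g), 10 per group, were studied over a 30-min control period then a 30-min stevioside priming-plus-iv infusion period. Ringer's containing 2% PAH and 10% inulin was infused at 0.03 ml/min. Urine flow from timed bladder collection was expressed as percent of GFR, with GFR taken as inulin clearance (anthrone assay).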

The test system of data set [4] is Rattus norvegicus. As to the kind of experiment: Effect on renal excretion in Wistar rat assessed as fractional sodium excretion at 8 mg/kg/hr, iv (RVb=0.58 %). The data set is classed as functional, Kidney.
The subject of data set [5] is Rattus norvegicus. As to the kind of experiment: Effect on renal excretion in Wistar rat assessed as fractional sodium excretion at 4 mg/kg/hr, iv (RVb=0.61 %). Type of data set: functional, Kidney.
A short description of data set [6]: Clearance in Wistar rat at 16 mg/kg/hr, iv. Details: route intravenous. The data set is classed as ADME, organism-based. Conditions: in vivo. Put shortly: (§2)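 Male Wistar rats (~345 g, fed, water ad lib) under ip sodium pentobarbital (30 mg/kg) on a heated table, tracheostomized. Stevioside (3% in isotonic Ringer's) was given as a priming dose plus sustained iv infusion via jugular vein. There were two 30-min periods, control then stevioside, with 10 rats per dose group. Carotid blood and timed bladder urine were collected.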

For data set [7], the system named is Rattus norvegicus. As to the kind of experiment: Effect on renal excretion in Wistar rat assessed as glucose clearance at 12 mg/kg/hr, iv (RVb=0 ml/min/kg). The data set is classed as functional, Kidney. In short, it runs like this:
as §2

The test system of data set [8] is Rattus norvegicus. Put plainly: Effect on renal excretion in Wistar rat assessed as inulin clearance at 12 mg/kg/hr, iv administered 30 mins after inulin infusion (RVb=5.69 ml/min/kg). The data set is classed as functional, Kidney.
Data set [9] deals with Rattus norvegicus. Put plainly: Effect on renal excretion in Wistar rat assessed as p-aminohippuric acid clearance at 4 mg/kg/hr, iv administered 30 mins after p-aminohippuric acid infusion (RVb=12.88 ml/min/kg). Type of data set: functional, Kidney. Put shortly: (§3)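 Pentobarbital-anaesthetized (30 mg/kg ip) male Wistar rats (~345 g), 10 per dose group, received a priming dose then a sustained jugular infusion of Ringer's with 2% PAH and 10% inulin at 0.03 ml/min. Clearance was measured over a 30-min control period, then a 30-min iv stevioside priming-plus-infusion period. PAH in carotid plasma and timed bladder urine was measured colorimetrically.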

Data set [10] concerns Rattus norvegicus. Put plainly: Effect on renal excretion in Wistar rat assessed as glomerular filtration rate at 12 mg/kg/hr, iv (RVb=1.87 %). Type of data set: functional, Kidney. Put shortly:
as §1

In data set [11] the test system is Rattus norvegicus. Put plainly: Effect on renal excretion in Wistar rat assessed as glomerular filtration rate at 8 mg/kg/hr, iv (RVb=1.47 %). Type of data set: functional, Kidney. In short, it runs like this:
as §1

Data set [12] relates to Rattus norvegicus. As to the kind of experiment: Effect on renal excretion in Wistar rat assessed as fractional sodium excretion at 16 mg/kg/hr, iv (RVb=0.60 %). The data set is classed as functional, Kidney.
Data set [13] concerns Rattus norvegicus. As to the kind of experiment: Effect on renal excretion in Wistar rat assessed as glucose clearance at 16 mg/kg/hr, iv (RVb=0 ml/min/kg). The data set is classed as functional, Kidney. Put shortly:
as §2

The test system of data set [14] is Rattus norvegicus. Put plainly: Effect on renal excretion in Wistar rat assessed as p-aminohippuric acid clearance at 12 mg/kg/hr, iv administered 30 mins after p-aminohippuric acid infusion (RVb=15.38 ml/min/kg). Type of data set: functional, Kidney. Put shortly:
as §3

Data set [15] has as its system Rattus norvegicus. As to the kind of experiment: Effect on renal excretion in Wistar rat assessed as glomerular filtration rate at 4 mg/kg/hr, iv (RVb=1.41 %). Type of data set: functional, Kidney. Put shortly: as §1
Data set [16] in a line: Clearance in Wistar rat at 12 mg/kg/hr, iv. Type of data set: ADME, organism-based. Also on record: route intravenous. Conditions: in vivo. Put shortly:
as §2

Data set [17] can be described thus: Clearance in Wistar rat at 8 mg/kg/hr, iv. Type of data set: ADME, organism-based. Details: route intravenous. Conditions: in vivo. In short, it runs like this: as §2
In data set [18] the test system is Rattus norvegicus. As to the kind of experiment: Effect on renal excretion in Wistar rat assessed as glucose clearance at 8 mg/kg/hr, iv (RVb=0 ml/min/kg). The data set is classed as functional, Kidney. In short, it runs like this: as §2
The test system of data set [19] is Rattus norvegicus. Put plainly: Effect on renal excretion in Wistar rat assessed as p-aminohippuric acid clearance at 8 mg/kg/hr, iv administered 30 mins after p-aminohippuric acid infusion (RVb=15.60 ml/min/kg). The data set is classed as functional, Kidney. In short, it runs like this: as §3
Data set [20] is described as follows: Clearance in Wistar rat at 4 mg/kg/hr, iv. The data set is classed as ADME, organism-based. Also on record: route intravenous. The following applies: in vivo. Put shortly:
as §2

Data set [21] deals with Rattus norvegicus. Put plainly: Effect on renal excretion in Wistar rat assessed as p-aminohippuric acid clearance at 16 mg/kg/hr, iv administered 30 mins after p-aminohippuric acid infusion (RVb=16.70 ml/min/kg). Type of data set: functional, Kidney. In short, it runs like this: as §3
The test system of data set [22] is Rattus norvegicus. Put plainly: Effect on renal excretion in Wistar rat assessed as inulin clearance at 8 mg/kg/hr, iv administered 30 mins after inulin infusion (RVb=6.33 ml/min/kg). The data set is classed as functional, Kidney.
The subject of data set [23] is Rattus norvegicus. Put plainly: Effect on renal excretion in Wistar rat assessed as inulin clearance at 4 mg/kg/hr, iv administered 30 mins after inulin infusion (RVb=6.66 ml/min/kg). The data set is classed as functional, Kidney.
Data set [24] relates to Rattus norvegicus. Put plainly: Effect on renal excretion in Wistar rat assessed as glucose clearance at 4 mg/kg/hr, iv (RVb=0 ml/min/kg). The data set is classed as functional, Kidney. In short, it runs like this: as §2

Usually clearance stands for a measure of how efficiently the substance is removed, as volume per time. The low end stands for inefficient removal, the high end for efficient removal.

Consider `C=C1C[C@@]23CC[C@H]4[C@@](C)(CCC[C@@]4(C)C(=O)O[C@@H]4O[C@H](CO)[C@@H](O)[C@H](O)[C@H]4O)[C@@H]2CC[C@]1(O[C@@H]1O[C@H](CO)[C@@H](O)[C@H](O)[C@H]1O[C@@H]1O[C@H](CO)[C@@H](O)[C@H](O)[C@H]1O)C3` [STEVIOSIDE], for which the Activity in data set [1] came to 1.53%; in data set [2], 6.3 mL/min/kg; in data set [3] it was 2.36%; in [4], 1.12%; in data set [5], 0.79%; in data set [7], 1.84 mL/min/kg. For the same compound, the Activity in data set [8] was found to be 5.92 mL/min/kg; in data set [9], 12.7 mL/min/kg; in data set [10] it was 2.67%; in data set [11] it was 2.19%; in data set [12] it was 1.55%; in data set [13], 2.38 mL/min/kg. Besides, the Activity is 28.3 mL/min/kg in data set [14]; 1.56% in [15]; 1.33 mL/min/kg in data set [18]; 19.2 mL/min/kg in data set [19]; 33.4 mL/min/kg in data set [21]; 6.51 mL/min/kg in data set [22]. For the same compound, the figures for the Activity in [23] and in data set [24] were 6.02 mL/min/kg and 0 mL/min/kg, respectively. Besides, the clearance is 12.5 mL/min/kg in data set [6], 10.2 mL/min/kg in data set [16], 9.63 mL/min/kg in data set [17] and 7.21 mL/min/kg in data set [20].
